Assay results taken from ChEMBL document CHEMBL4689842, “EUbOPEN Chemogenomics Library wave 1” (2021).

Test system: Fibroblast
Test: Multiplex assay against human fibroblast
Format: toxicity, cell-based
In short: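 Phenotypes for tubulin, mitochondrial mass and membrane permeability are expressed as per cents of healthy-nucleus cells. Cells were stained live at seeding with Hoechst33342, BioTracker Green Microtubule Cytoskeleton Dye, MitoTracker Red and Annexin V Alexa Fluor 680, then imaged after compound addition on a CQ1 microscope at 37°C and 5% CO2. Machine-learning gating in CellPathfinder separated Hoechst high-intensity objects from normal cells, divided normal cells by nuclear state (healthy, pyknosed, fragmented) and divided pyknosed cells into mitotic or apoptotic.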

[1] = 12 h, 1 µM, compound concentration 1 uM, replicate 1
[2] = 12 h, 1 µM, compound concentration 1 uM, replicate 2
[3] = 12 h, 10 µM, compound concentration 10 uM, replicate 1
[4] = 12 h, 10 µM, compound concentration 10 uM, replicate 2
[5] = 24 h, 1 µM, compound concentration 1 uM, replicate 1
[6] = 24 h, 1 µM, compound concentration 1 uM, replicate 2
[7] = 24 h, 10 µM, compound concentration 10 uM, replicate 1
[8] = 24 h, 10 µM, compound concentration 10 uM, replicate 2
[9] = 48 h, 1 µM, compound concentration 1 uM, replicate 1
[10] = 48 h, 1 µM, compound concentration 1 uM, replicate 2
[11] = 48 h, 10 µM, compound concentration 10 uM, replicate 1
[12] = 48 h, 10 µM, compound concentration 10 uM, replicate 2

## S=C(NCCCc1c[nH]cn1)NCCCN(Cc1ccc(Cl)c(Cl)c1)c1ccc(Br)cn1
[1]
  Population Apoptotic (%): 52%
  Population Fragmented Nuclei (%): 28%
  Population Healthy Nuclei (%): 42%
  Population Hoechst High Intensity Objects (%): 13%
  Population Membrane Permeable-Phenotype (%): 28%
  Population Mitochondria Different-Phenotype (%): 11%
  Population Mitotic Cells (%): 47%
  Population Normal (%): 86%
  Population Pyknosed Nuclei (%): 28%
  Population Tubulin-Different-Phenotype (%): 55%
  Total Cell Count: 140
[2]
  Population Apoptotic (%): 0%
  Population Fragmented Nuclei (%): 17%
  Population Healthy Nuclei (%): 82%
  Population Hoechst High Intensity Objects (%): 15%
  Population Membrane Permeable-Phenotype (%): 8%
  Population Mitochondria Different-Phenotype (%): 8%
  Population Mitotic Cells (%): 0%
  Population Normal (%): 84%
  Population Pyknosed Nuclei (%): 0%
  Population Tubulin-Different-Phenotype (%): 4%
  Total Cell Count: 79
[3]
  Population Apoptotic (%): 46%
  Population Fragmented Nuclei (%): 18%
  Population Healthy Nuclei (%): 8%
  Population Hoechst High Intensity Objects (%): 20%
  Population Membrane Permeable-Phenotype (%): 66%
  Population Mitochondria Different-Phenotype (%): 11%
  Population Mitotic Cells (%): 53%
  Population Normal (%): 79%
  Population Pyknosed Nuclei (%): 72%
  Population Tubulin-Different-Phenotype (%): 88%
  Total Cell Count: 133
[4]
  Population Apoptotic (%): 93%
  Population Fragmented Nuclei (%): 25%
  Population Healthy Nuclei (%): 2%
  Population Hoechst High Intensity Objects (%): 11%
  Population Membrane Permeable-Phenotype (%): 100%
  Population Mitochondria Different-Phenotype (%): 100%
  Population Mitotic Cells (%): 6%
  Population Normal (%): 88%
  Population Tubulin-Different-Phenotype (%): 100%
  Total Cell Count: 33
[5]
  Population Apoptotic (%): 66%
  Population Fragmented Nuclei (%): 32%
  Population Healthy Nuclei (%): 48%
  Population Hoechst High Intensity Objects (%): 17%
  Population Membrane Permeable-Phenotype (%): 19%
  Population Mitochondria Different-Phenotype (%): 11%
  Population Mitotic Cells (%): 33%
  Population Normal (%): 82%
  Population Pyknosed Nuclei (%): 18%
  Population Tubulin-Different-Phenotype (%): 64%
  Total Cell Count: 154
[6]
  Population Apoptotic (%): 0%
  Population Fragmented Nuclei (%): 19%
  Population Healthy Nuclei (%): 80%
  Population Hoechst High Intensity Objects (%): 8%
  Population Membrane Permeable-Phenotype (%): 16%
  Population Mitochondria Different-Phenotype (%): 8%
  Population Mitotic Cells (%): 0%
  Population Normal (%): 91%
  Population Pyknosed Nuclei (%): 0%
  Population Tubulin-Different-Phenotype (%): 20%
  Total Cell Count: 79
[7]
  Population Apoptotic (%): 53%
  Population Fragmented Nuclei (%): 24%
  Population Healthy Nuclei (%): 15%
  Population Hoechst High Intensity Objects (%): 21%
  Population Membrane Permeable-Phenotype (%): 56%
  Population Mitochondria Different-Phenotype (%): 18%
  Population Mitotic Cells (%): 46%
  Population Normal (%): 78%
  Population Pyknosed Nuclei (%): 60%
  Population Tubulin-Different-Phenotype (%): 93%
  Total Cell Count: 133
[8]
  Population Apoptotic (%): 100%
  Population Fragmented Nuclei (%): 12%
  Population Healthy Nuclei (%): 24%
  Population Hoechst High Intensity Objects (%): 25%
  Population Membrane Permeable-Phenotype (%): 94%
  Population Mitochondria Different-Phenotype (%): 88%
  Population Mitotic Cells (%): 0%
  Population Normal (%): 74%
  Population Pyknosed Nuclei (%): 62%
  Population Tubulin-Different-Phenotype (%): 88%
  Total Cell Count: 34
[9]
  Population Apoptotic (%): 57%
  Population Fragmented Nuclei (%): 50%
  Population Healthy Nuclei (%): 39%
  Population Hoechst High Intensity Objects (%): 20%
  Population Membrane Permeable-Phenotype (%): 24%
  Population Mitochondria Different-Phenotype (%): 1%
  Population Mitotic Cells (%): 42%
  Population Normal (%): 79%
  Population Pyknosed Nuclei (%): 9%
  Population Tubulin-Different-Phenotype (%): 36%
  Total Cell Count: 184
[10]
  Population Apoptotic (%): 50%
  Population Fragmented Nuclei (%): 40%
  Population Healthy Nuclei (%): 58%
  Population Hoechst High Intensity Objects (%): 21%
  Population Membrane Permeable-Phenotype (%): 23%
  Population Mitochondria Different-Phenotype (%): 0%
  Population Mitotic Cells (%): 50%
  Population Normal (%): 78%
  Population Pyknosed Nuclei (%): 1%
  Population Tubulin-Different-Phenotype (%): 63%
  Total Cell Count: 220
[11]
  Population Apoptotic (%): 58%
  Population Fragmented Nuclei (%): 34%
  Population Healthy Nuclei (%): 25%
  Population Hoechst High Intensity Objects (%): 34%
  Population Membrane Permeable-Phenotype (%): 39%
  Population Mitochondria Different-Phenotype (%): 26%
  Population Mitotic Cells (%): 41%
  Population Normal (%): 65%
  Population Pyknosed Nuclei (%): 40%
  Population Tubulin-Different-Phenotype (%): 91%
  Total Cell Count: 137
[12]
  Population Apoptotic (%): 80%
  Population Fragmented Nuclei (%): 37%
  Population Healthy Nuclei (%): 16%
  Population Hoechst High Intensity Objects (%): 33%
  Population Membrane Permeable-Phenotype (%): 77%
  Population Mitochondria Different-Phenotype (%): 0%
  Population Mitotic Cells (%): 20%
  Population Normal (%): 66%
  Population Pyknosed Nuclei (%): 46%
  Population Tubulin-Different-Phenotype (%): 100%
  Total Cell Count: 81

## CCc1cccc(CC)c1NC(=O)c1nn(C)c2c1CCc1cnc(Nc3ccc(C(=O)NC4CCN(C)CC4)cc3OC(F)(F)F)nc1-2
[1]
  Population Apoptotic (%): 62%
  Population Fragmented Nuclei (%): 22%
  Population Healthy Nuclei (%): 38%
  Population Hoechst High Intensity Objects (%): 7%
  Population Membrane Permeable-Phenotype (%): 24%
  Population Mitochondria Different-Phenotype (%): 7%
  Population Mitotic Cells (%): 37%
  Population Normal (%): 92%
  Population Pyknosed Nuclei (%): 39%
  Population Tubulin-Different-Phenotype (%): 47%
  Total Cell Count: 160
[2]
  Population Apoptotic (%): 40%
  Population Fragmented Nuclei (%): 1%
  Population Healthy Nuclei (%): 83%
  Population Hoechst High Intensity Objects (%): 13%
  Population Membrane Permeable-Phenotype (%): 5%
  Population Mitochondria Different-Phenotype (%): 14%
  Population Mitotic Cells (%): 60%
  Population Normal (%): 86%
  Population Pyknosed Nuclei (%): 15%
  Population Tubulin-Different-Phenotype (%): 18%
  Total Cell Count: 51
[3]
  Population Apoptotic (%): 61%
  Population Fragmented Nuclei (%): 24%
  Population Healthy Nuclei (%): 51%
  Population Hoechst High Intensity Objects (%): 21%
  Population Membrane Permeable-Phenotype (%): 8%
  Population Mitochondria Different-Phenotype (%): 26%
  Population Mitotic Cells (%): 38%
  Population Normal (%): 78%
  Population Pyknosed Nuclei (%): 23%
  Population Tubulin-Different-Phenotype (%): 60%
  Total Cell Count: 139
[4]
  Population Apoptotic (%): 46%
  Population Fragmented Nuclei (%): 12%
  Population Healthy Nuclei (%): 70%
  Population Hoechst High Intensity Objects (%): 5%
  Population Membrane Permeable-Phenotype (%): 15%
  Population Mitochondria Different-Phenotype (%): 98%
  Population Mitotic Cells (%): 53%
  Population Normal (%): 94%
  Population Pyknosed Nuclei (%): 17%
  Population Tubulin-Different-Phenotype (%): 86%
  Total Cell Count: 75
[5]
  Population Apoptotic (%): 48%
  Population Fragmented Nuclei (%): 23%
  Population Healthy Nuclei (%): 40%
  Population Hoechst High Intensity Objects (%): 11%
  Population Membrane Permeable-Phenotype (%): 23%
  Population Mitochondria Different-Phenotype (%): 5%
  Population Mitotic Cells (%): 52%
  Population Normal (%): 88%
  Population Pyknosed Nuclei (%): 35%
  Population Tubulin-Different-Phenotype (%): 53%
  Total Cell Count: 157
[6]
  Population Apoptotic (%): 37%
  Population Fragmented Nuclei (%): 7%
  Population Healthy Nuclei (%): 81%
  Population Hoechst High Intensity Objects (%): 10%
  Population Membrane Permeable-Phenotype (%): 5%
  Population Mitochondria Different-Phenotype (%): 12%
  Population Mitotic Cells (%): 62%
  Population Normal (%): 89%
  Population Pyknosed Nuclei (%): 11%
  Population Tubulin-Different-Phenotype (%): 19%
  Total Cell Count: 53
[7]
  Population Apoptotic (%): 62%
  Population Fragmented Nuclei (%): 25%
  Population Healthy Nuclei (%): 49%
  Population Hoechst High Intensity Objects (%): 30%
  Population Membrane Permeable-Phenotype (%): 16%
  Population Mitochondria Different-Phenotype (%): 40%
  Population Mitotic Cells (%): 37%
  Population Normal (%): 69%
  Population Pyknosed Nuclei (%): 25%
  Population Tubulin-Different-Phenotype (%): 50%
  Total Cell Count: 161
[8]
  Population Apoptotic (%): 50%
  Population Fragmented Nuclei (%): 15%
  Population Healthy Nuclei (%): 63%
  Population Hoechst High Intensity Objects (%): 2%
  Population Membrane Permeable-Phenotype (%): 26%
  Population Mitochondria Different-Phenotype (%): 91%
  Population Mitotic Cells (%): 50%
  Population Normal (%): 97%
  Population Pyknosed Nuclei (%): 20%
  Population Tubulin-Different-Phenotype (%): 73%
  Total Cell Count: 77
[9]
  Population Apoptotic (%): 67%
  Population Fragmented Nuclei (%): 31%
  Population Healthy Nuclei (%): 45%
  Population Hoechst High Intensity Objects (%): 15%
  Population Membrane Permeable-Phenotype (%): 16%
  Population Mitochondria Different-Phenotype (%): 7%
  Population Mitotic Cells (%): 32%
  Population Normal (%): 84%
  Population Pyknosed Nuclei (%): 23%
  Population Tubulin-Different-Phenotype (%): 40%
  Total Cell Count: 141
[10]
  Population Apoptotic (%): 20%
  Population Fragmented Nuclei (%): 38%
  Population Healthy Nuclei (%): 55%
  Population Hoechst High Intensity Objects (%): 11%
  Population Membrane Permeable-Phenotype (%): 10%
  Population Mitochondria Different-Phenotype (%): 4%
  Population Mitotic Cells (%): 80%
  Population Normal (%): 88%
  Population Pyknosed Nuclei (%): 5%
  Population Tubulin-Different-Phenotype (%): 42%
  Total Cell Count: 102
[11]
  Population Apoptotic (%): 70%
  Population Fragmented Nuclei (%): 31%
  Population Healthy Nuclei (%): 50%
  Population Hoechst High Intensity Objects (%): 38%
  Population Membrane Permeable-Phenotype (%): 16%
  Population Mitochondria Different-Phenotype (%): 15%
  Population Mitotic Cells (%): 30%
  Population Normal (%): 61%
  Population Pyknosed Nuclei (%): 18%
  Population Tubulin-Different-Phenotype (%): 47%
  Total Cell Count: 172
[12]
  Population Apoptotic (%): 25%
  Population Fragmented Nuclei (%): 29%
  Population Healthy Nuclei (%): 67%
  Population Hoechst High Intensity Objects (%): 15%
  Population Membrane Permeable-Phenotype (%): 30%
  Population Mitochondria Different-Phenotype (%): 10%
  Population Mitotic Cells (%): 75%
  Population Normal (%): 84%
  Population Pyknosed Nuclei (%): 2%
  Population Tubulin-Different-Phenotype (%): 43%
  Total Cell Count: 158
